Data on 23 molecules can be found in ChEMBL document CHEMBL4610127, “Novel Autotaxin Inhibitor for the Treatment of Idiopathic Pulmonary Fibrosis: A Clinical Candidate Discovered Using DNA-Encoded Chemistry” (J Med Chem, 2020).

Activity calls are given as the source filed them. No cut-off for these calls is given here.

As a reminder, the IC50 is the concentration that inhibits the measured activity by half.

The first assay concerns the target T1, Autotaxin (Homo sapiens, UniProt Q13822). The assay is described as follows: Inhibition of C-terminal FLAG-tagged human autotaxin expressed in Freestyle 293 cells using synthetic substrate FS-3 by fluorescence based assay. Type of assay: cell-based.
`Cc1cccc(C(=O)N[C@@H](C(=O)N2CCC3(CC2)C(=O)N(C)CN3c2ccccc2)C(C)C)c1`: the IC50 worked out at 2 nM.
`CNC(=O)CN1CN(c2ccccc2)C2(CCN(C(=O)[C@H](NC(=O)c3cccc(Cl)c3)C3CCCCC3)CC2)C1=O` displayed an IC50 of 3.5 nM.
The molecule `CC(C)[C@@H](NC(=O)c1cccc(F)c1)C(=O)N1CCC2(CC1)C(=O)N(C)CN2c1ccccc1` showed an IC50 of 2.2 nM.
`CNC(=O)CN1CN(c2ccccc2)C2(CCN(C(=O)[C@H](NC(=O)c3ccccc3)C3CCCCC3)CC2)C1=O` came in with a 50% inhibitory concentration (IC50) of 350 nM.
For the molecule `Cc1cccc(C(=O)N[C@@H](C(=O)N2CCC3(CC2)C(=O)N(C)CN3c2ccccc2)C2CCCCC2)c1F`, the half-maximal inhibitory concentration (IC50) amounted to 1.6 nM.
With `CNC(=O)CN1CN(c2ccccc2)C2(CCN(C(=O)[C@H](NC(=O)c3cccc(C)c3F)C3CCCCC3)CC2)C1=O`, the IC50 was 2 nM.

The target in a further assay is T1, Autotaxin. The assay is described as follows: Inhibition of C-terminal FLAG-tagged human autotaxin expressed in Freestyle 293 cells assessed as reduction in choline release from LPC 16:0 pre-incubated for 10 mins before LPC addition and measured after 1 hr by choline oxidase/HRP coupled assay. It counts as cell-based.
In the case of `CC(C)[C@@H](NC(=O)c1cc(C(F)(F)F)ccc1F)C(=O)N1CCC2(CC1)C(=O)N(C)C(=O)N2c1ccccc1`, the IC50 stood at 100 nM.
Consider `Cc1ccc(C(F)(F)F)cc1C(=O)N[C@@H](C(=O)N1CCC2(CC1)C(=O)N(C)C(=O)N2c1ccc2[nH]ncc2c1)C(C)C`, for which the IC50 was 4900 nM.
Still for that read-out and setting: under `CC(C)[C@@H](NC(=O)c1cc(C(F)(F)F)ccc1Cl)C(=O)N1CCC2(CC1)C(=O)N(C)C(=O)N2c1ccc2[nH]ncc2c1` stands 1470 nM.
With `Cc1ccc(N2C(=O)N(C)C(=O)C23CCN(C(=O)[C@H](NC(=O)c2cc(C(F)(F)F)ccc2F)C(C)C)CC3)cc1`, the IC50 was 38 nM.
The same measure, in the same setting: then `CN1C(=O)N(c2ccc3[nH]ncc3c2)C2(CCN(C(=O)CNC(=O)c3cc(C(F)(F)F)ccc3F)CC2)C1=O`, with 10000 nM.
For `Cc1cccc(C(=O)N[C@@H](C(=O)N2CCC3(CC2)C(=O)N(C)CN3c2ccccc2)C2CCOCC2)c1`, the IC50 was 623 nM.
Take `Cc1cccc(C(=O)N[C@@H](C(=O)N2CCC3(CC2)C(=O)N(C)CN3C2CC2)C2CCCCC2)c1F`: the IC50 turned out to be 819 nM.
On the same count and under the same terms, under `CC(C)[C@H](NC(=O)c1cc(C(F)(F)F)ccc1F)C(=O)N1CCC2(CC1)C(=O)N(C)C(=O)N2c1ccc2[nH]ncc2c1` stands 10000 nM.
Still for that read-out and setting: then `Cc1cccc(C(=O)N[C@@H](C(=O)N2CCC3(CC2)C(=O)N(C)CN3c2ccccn2)C2CCCCC2)c1`, with 905 nM; and `Cc1cccc(C(=O)N[C@@H](C(=O)N2CCC3(CC2)C(=O)N(C)C(=O)N3c2ccccc2)C(C)C)c1F`, with 683 nM; and `CC(C)[C@@H](NC(=O)c1cc(C(F)(F)F)ccc1F)C(=O)N1CCC2(CC1)C(=O)N(C)C(=O)N2c1cccc(Cl)c1`, with 46 nM.
Turning to `CC(C)[C@@H](NC(=O)c1cc(C(F)(F)F)ccc1F)C(=O)N1CCC2(CC1)C(=O)N(C)CN2c1ccc2[nH]ncc2c1`, the IC50 came out at 13.4 nM.
In the case of `Cc1cccc(C(=O)N[C@@H](C(=O)N2CCC3(CC2)C(=O)N(C)CN3c2ccccc2)C2CCCCC2)c1F`, the IC50 was determined as 56 nM.
On the same count and under the same terms, under `CC(C)[C@@H](NC(=O)c1cccc(C(F)(F)F)c1)C(=O)N1CCC2(CC1)C(=O)N(C)C(=O)N2c1ccc2[nH]ncc2c1` stands 340 nM.
Same read-out and setting: under `CN1C(=O)N(c2ccc3[nH]ncc3c2)C2(CCN(C(=O)[C@H](NC(=O)c3cc(C(F)(F)F)ccc3F)C3CCCC3)CC2)C1=O` stands 34 nM; under `CC(C)[C@@H](NC(=O)c1cc(C(F)(F)F)ccc1F)C(=O)N1CCC2(CC1)C(=O)N(C)C(=O)N2c1ccc(C(=O)O)cc1`, 31 nM; under `CNC(=O)CN1CN(c2ccccc2)C2(CCN(C(=O)[C@H](NC(=O)c3cccc(C)c3F)C3CCCCC3)CC2)C1=O`, 86 nM.
For the molecule `Cc1cccc(C(=O)N[C@H](C(=O)N2CCC3(CC2)C(=O)N(C)CN3c2ccccc2)C2CCOCC2)c1`, the IC50 came out at 10000 nM.

The test system of the next assay is Mus musculus. The assay is described as follows: Anti-fibrotic activity in C57BL/6 mouse model of bleomycin-induced lung fibrosis assessed as reduction in hydroxyproline levels at 30 to 100 mg/kg, po BID dosed until day 21 starting one day prior to bleomycin treatment. Type of assay: functional, organism-based. The method in brief: (§1)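 Mice received oral doses of 30, 100 or 300 mg/kg BID. Prophylactic arm started one day before bleomycin; therapeutic arm started seven days after. Mice were sacrificed 21 days post-bleomycin and lung hydroxyproline was measured per mouse. Group medians were compared with bleomycin + vehicle by p-value. Reference inhibitor control: 30 and 100 mg/kg BID.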
Consider `CCc1nc2c(C)cc(N3CCN(CC(=O)N4CC(O)C4)CC3)cn2c1N(C)c1nc(-c2ccc(F)cc2)c(C#N)s1`, for which the result was Active.

Another assay has as its system Mus musculus. Put plainly: Anti-fibrotic activity in C57BL/6 mouse model of bleomycin-induced lung fibrosis assessed as reduction in hydroxyproline levels at 30 to 100 mg/kg, po BID for 21 days dosed 7 days after bleomycin treatment. It counts as functional, organism-based. The method in brief:
as §1
In the case of `CCc1nc2c(C)cc(N3CCN(CC(=O)N4CC(O)C4)CC3)cn2c1N(C)c1nc(-c2ccc(F)cc2)c(C#N)s1`, the outcome was Active.
